# Test results as given in ChEMBL document CHEMBL1128718, “2-Substituted penems with amino acid-related side chains: synthesis and antibacterial activity of a new series of beta-lactam antibiotics” (1995).
# Tests used:
# Type in all cases: functional
# Enterococcus faecium = assay: In Vitro Anti Bacterial Activity (MIC90) against 90% of tested clinical Isolates of Enterococcus faecium(47)
# In short: (§1)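 Over 500 clinical isolates tested in total; the line gives the isolate count. MIC90 for aerobes by dilution in Mueller Hinton 2 medium, inoculum 10⁴ cells/mL, incubated 24 h at 37 °C.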
# Clostridium perfringens = assay: In Vitro Anti Bacterial Activity (MIC90) against 90% of tested clinical Isolates of Clostridium perfringens(27)
# In short: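 MIC90 over clinical isolates of this anaerobic species, taken from the MIC distribution. Anaerobes were tested on Wilkins-Chalgren agar with an inoculum of 10⁵ cells/mL and incubated 24–48 h at 37 °C.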
# Escherichia coli [1] = assay: In Vitro antibacterial activity against (Ec) Escherichia coli ATCC 25922
# In short: (§2)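 Panel of standard ATCC strains plus modified strains: methicillin-resistant, hyperpermeable, β-lactamase-producing (TEM1, TEM2, SHV) and β-lactamase-lacking. MIC determined in Mueller Hinton 2 medium, inoculum 10⁴ cells/mL, incubated 24 h at 37 °C.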
# Streptococcus pyogenes = assay: In Vitro Anti Bacterial Activity (MIC90) against 90% of tested clinical Isolates of Streptococcus pyogenes(31)
# Escherichia coli [2] = assay: In Vitro Anti Bacterial Activity (MIC90) against 90% of tested clinical Isolates of Escherichia coli; in short: as §1
# Staphylococcus aureus [3] = assay: In vitro antibacterial activity against Sa MR(I) heterogeneous methicillin resistant Staphylococcus aureus
# In short: (§3)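 MIC was determined in Mueller Hinton 2 medium with an inoculum of 10⁴ cells/mL and incubation for 24 h at 37 °C. Strains: Sa(I) is S. aureus ATCC 29213; Sa MR(I) is a heterogeneous methicillin-resistant S. aureus; Sa MR(II) is a homogeneous methicillin-resistant S. aureus.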
# Staphylococcus aureus [4] = assay: In vitro antibacterial activity against Sa(II) Staphylococcus aureus ATCC 25923; in short: as §2
# Staphylococcus aureus [5] = assay: In Vitro Anti Bacterial Activity (MIC90) against 90% of tested clinical Isolates of Staphylococcus aureus MV (20)
# Staphylococcus aureus [6] = assay: In Vitro Anti Bacterial Activity (MIC90) against 90% of tested clinical Isolates of Staphylococcus aureus MS (6); in short: as §1
# [7] = system: Acinetobacter calcoaceticus subsp. anitratus; assay: In Vitro Anti Bacterial Activity (MIC90) against 90% of tested clinical Isolates of Acinetobacter anitratus(20); in short: as §1
# Streptococcus agalactiae = assay: In Vitro Anti Bacterial Activity (MIC90) against 90% of tested clinical Isolates of Streptococcus agalactiaeB(21)
# Klebsiella aerogenes = assay: In Vitro Anti Bacterial Activity (MIC90) against 90% of tested clinical Isolates of Enterobacter aerogenes(19); in short: as §1
# Bacteroides fragilis = assay: In Vitro Anti Bacterial Activity (MIC90) against 90% of tested clinical Isolates of Bacteroides fragilis(15)
# In short: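 Anaerobic clinical isolates. MIC90 by dilution in Wilkins-Chalgren agar, inoculum 10⁵ cells/mL, incubated 24–48 h at 37 °C.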
# Listeria monocytogenes = assay: In Vitro Anti Bacterial Activity (MIC90) against 90% of tested clinical Isolates of Listeria monocytogenes (20); in short: as §1
# [8] = system: Staphylococcus epidermidis; assay: In Vitro Anti Bacterial Activity (MIC90) against 90% of tested clinical Isolates of Staphylococcus epidermidis (13); in short: as §1
# Klebsiella pneumoniae = assay: In Vitro Anti Bacterial Activity (MIC90) against 90% of tested clinical Isolates of Klebsiella pneumoniae(20); in short: as §1
# Escherichia coli [9] = assay: In Vitro antibacterial activity against (Ec TEM2) Escherichia coli […] strain; in short: as §2
# Streptococcus pneumoniae = assay: In Vitro Anti Bacterial Activity (MIC90) against 90% of tested clinical Isolates of Streptococcus pneumoniae (23)
# Pseudomonas aeruginosa [10] = assay: In Vitro antibacterial activity against (Pa) hyperpermeable Pseudomonas aeruginosa […] strain; in short: as §2
# Yersinia sp. = assay: In Vitro Anti Bacterial Activity (MIC90) against 90% of tested clinical Isolates of Yersinia species(20); conditions: Yersinia sp. (in: enterobacteria)
# Pseudomonas aeruginosa [11] = assay: In Vitro antibacterial activity against (Pa) Pseudomonas aeruginosa ATCC 27853; in short: as §2
# Escherichia coli [12] = assay: In Vitro antibacterial activity against (Ec TEM1) Escherichia coli […] strain; in short: as §2
# Escherichia coli [13] = assay: In Vitro antibacterial activity against (Ec L) Escherichia coli […] strain; in short: as §2
# Pseudomonas aeruginosa [14] = assay: In Vitro antibacterial activity against (Pa G242) hyperpermeable Pseudomonas aeruginosa strain; in short: as §2
# [15] = system: Stenotrophomonas maltophilia; assay: In Vitro Anti Bacterial Activity (MIC90) against 90% of tested clinical Isolates of Xanthomonas maltophilia(9); in short: as §1
# Enterococcus faecalis [16] = assay: In Vitro antibacterial activity against (Ef) Enterococcus faecalis ATCC 29212; in short: as §2
# Haemophilus influenzae = assay: In Vitro Anti Bacterial Activity (MIC90) against 90% of tested clinical Isolates of Haemophilus Influenzae(21)
# In short: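 Clinical isolates. MIC90 in Haemophilus Test Medium Base plus Haemophilus Test Medium Supplement, inoculum 10⁴ cells/mL, incubated 24–48 h at 37 °C.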
# Staphylococcus aureus [17] = assay: In vitro antibacterial activity against Sa MR(II) homogeneous methicillin resistant Staphylococcus aureus; in short: as §3
# Escherichia coli [18] = assay: In Vitro antibacterial activity against (Ec DC2) hyperpermeable Escherichia coli strain; in short: as §2
# Aeromonas = assay: In Vitro Anti Bacterial Activity (MIC90) against 90% of tested clinical Isolates of Aeromonas species(21); in short: as §1
# Pseudomonas aeruginosa [19] = assay: In Vitro Anti Bacterial Activity (MIC90) against 90% of tested clinical Isolates of Pseudomonas aeruginosa(11); in short: as §1
# Moraxella catarrhalis = assay: In Vitro Anti Bacterial Activity (MIC90) against 90% of tested clinical Isolates of Branhamella catarrhalis(27)
# Staphylococcus aureus [20] = assay: In vitro antibacterial activity against Sa(I) Staphylococcus aureus ATCC 29213; in short: as §3
# Escherichia coli [21] = assay: In Vitro antibacterial activity against (Ec SHV) Escherichia coli […] strain; in short: as §2
# Citrobacter freundii = assay: In Vitro Anti Bacterial Activity (MIC90) against 90% of tested clinical Isolates of Citrobacter freundii(20); in short: as §1
# Enterococcus faecalis [22] = assay: In Vitro Anti Bacterial Activity (MIC90) against 90% of tested clinical Isolates of Enterococcus faecalis(47); in short: as §1
smiles,measurement,setting,value
C[C@@H](O)[C@H]1C(=O)N2C(C(=O)O)=C(CN3CCC[C@@H]3C(N)=O)S[C@H]12,MIC90,Enterococcus faecium,> 64 µg/mL
same,MIC90,Clostridium perfringens,1 µg/mL
same,MIC,Escherichia coli [1],1 µg/mL
same,MIC90,Streptococcus pyogenes,0.5 µg/mL
same,MIC90,Escherichia coli [2],1 µg/mL
same,MIC,Staphylococcus aureus [3],0.12 µg/mL
same,MIC,Staphylococcus aureus [4],0.015 µg/mL
same,MIC90,Staphylococcus aureus [5],8 µg/mL
same,MIC90,Staphylococcus aureus [6],0.06 µg/mL
same,MIC90,[7],32 µg/mL
same,MIC90,Streptococcus agalactiae,0.12 µg/mL
same,MIC90,Klebsiella aerogenes,16 µg/mL
same,MIC90,Bacteroides fragilis,16 µg/mL
same,MIC90,Listeria monocytogenes,2 µg/mL
same,MIC90,[8],0.12 µg/mL
same,MIC90,Klebsiella pneumoniae,1 µg/mL
same,MIC,Escherichia coli [9],1 µg/mL
same,MIC90,Streptococcus pneumoniae,0.5 µg/mL
same,MIC,Pseudomonas aeruginosa [10],0.25 µg/mL
same,MIC90,Yersinia sp.,1 µg/mL
same,MIC,Pseudomonas aeruginosa [11],32 µg/mL
same,MIC,Escherichia coli [12],1 µg/mL
same,MIC,Escherichia coli [13],1 µg/mL
same,MIC,Pseudomonas aeruginosa [14],1 µg/mL
same,MIC90,[15],> 64 µg/mL
same,MIC,Enterococcus faecalis [16],16 µg/mL
same,MIC90,Haemophilus influenzae,2 µg/mL
same,MIC,Staphylococcus aureus [17],4 µg/mL
same,MIC,Escherichia coli [18],0.5 µg/mL
same,MIC90,Aeromonas,0.25 µg/mL
same,MIC90,Pseudomonas aeruginosa [19],> 64 µg/mL
same,MIC90,Moraxella catarrhalis,2 µg/mL
same,MIC,Staphylococcus aureus [20],0.06 µg/mL
same,MIC,Escherichia coli [21],1 µg/mL
same,MIC90,Citrobacter freundii,1 µg/mL
same,MIC90,Enterococcus faecalis [22],32 µg/mL
